Series [1] can be described thus: Solubility in DMF at 1.5 mg sonicated for 45 mins followed by centrifugation for 45 mins by UV/Vis spectroscopy. The format is physicochemical. Conditions: 0.75 h. The procedure, abridged: (§1)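 Solid compound (~1.5 mg) in the stated solvent was sonicated 45 min, then centrifuged at 1400g for 45 min. The supernatant concentration was read by UV/vis at 340 nm, using ε = 41500 M⁻¹ cm⁻¹ for the free phenols and 34500 M⁻¹ cm⁻¹ for the phosphate prodrugs (pH 7.0 values).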

In the next series the test system is HL-60. Nature of the series: Cytotoxicity against human HL60 cells assessed as cell survival after 72 hrs by clonogenic assay. Conditions: HL-60, 72 h. The class given is functional, cell-based. The method in brief: (§2)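 Cells were kept in RPMI 1640 with 10% heat-inactivated FBS at 37 °C and 6% CO₂. They were plated at 1000–5000 cells/well and exposed to 0–3 nM test agent for 72 h. Medium was then replaced and colonies grew for 7–10 days in total after plating. Colonies were fixed and stained with 0.2% crystal violet in 10% formalin/PBS, then counted. Surviving fraction = colonies in treated wells / colonies in control wells; IC₅₀ was taken from this.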

Series [2] is described as follows: Solubility in DMSO at 1.5 mg sonicated for 45 mins followed by centrifugation for 45 mins by UV/Vis spectroscopy. The settings on record: 0.75 h. The class given is physicochemical. The method in brief: as §1
The nature of series [3]: Solubility in methanol at 1.5 mg sonicated for 45 mins followed by centrifugation for 45 mins by UV/Vis spectroscopy. The format is physicochemical. Conditions: 0.75 h. The procedure, abridged:
as §1

The nature of series [4]: Solubility in ethyl acetate at 1.5 mg sonicated for 45 mins followed by centrifugation for 45 mins by UV/Vis spectroscopy. The settings on record: 0.75 h. The format is physicochemical. The method in brief: as §1
Series [5] in a line: Solubility in toluene at 1.5 mg sonicated for 45 mins followed by centrifugation for 45 mins by UV/Vis spectroscopy. The class given is physicochemical. The settings on record: 0.75 h. The method in brief:
as §1

The test system of series [6] is Ramos. In words: Cytotoxicity against human Ramos cells assessed as cell survival after 72 hrs by clonogenic assay. The format is functional, cell-based. The procedure, abridged:
as §2

Series [7] is described as follows: Solubility in DMA at 1.5 mg sonicated for 45 mins followed by centrifugation for 45 mins by UV/Vis spectroscopy. The format is physicochemical. The settings on record: 0.75 h. The procedure, abridged: as §1
The nature of series [8]: Solubility in hexane at 1.5 mg sonicated for 45 mins followed by centrifugation for 45 mins by UV/Vis spectroscopy. The class given is physicochemical. Conditions: 0.75 h. The procedure, abridged: as §1
A short description of series [9]: Cytotoxicity against human NAMALWA cells assessed as cell survival after 72 hrs by clonogenic assay. The class given is functional, cell-based. The settings on record: NAMALVA. The method in brief:
as §2

Series [10] is described as follows: Solubility in water at 1.5 mg sonicated for 45 mins followed by centrifugation for 45 mins by UV/Vis spectroscopy. The class given is physicochemical. Conditions: 0.75 h. The method in brief:
as §1

Series [11] can be described thus: Solubility in ethanol at 1.5 mg sonicated for 45 mins followed by centrifugation for 45 mins by UV/Vis spectroscopy. The format is physicochemical. The settings on record: 0.75 h. The procedure, abridged: as §1
Series [12] in a line: Solubility in chloroform at 1.5 mg sonicated for 45 mins followed by centrifugation for 45 mins by UV/Vis spectroscopy. Conditions: 0.75 h. The format is physicochemical. The method in brief: as §1
Series [13] is described as follows: Solubility in dichloromethane at 1.5 mg sonicated for 45 mins followed by centrifugation for 45 mins by UV/Vis spectroscopy. Conditions: 0.75 h. The class given is physicochemical.
A short description of series [14]: Prodrug activation assessed as enzyme-mediated compound dephosphorylation in presence of human semen prostatic acid phosphatase P1649 at pH 7.4 by HPLC. Conditions: isolated protein.
A short description of series [15]: Prodrug activation assessed as enzyme-mediated compound dephosphorylation in presence of bovine kidney alkaline phosphatase P4653 at pH 7.4 by HPLC. Conditions: cattle, isolated protein.
Series [16] can be described thus: Prodrug activation assessed as enzyme-mediated compound dephosphorylation in presence of porcine kidney alkaline phosphatase P4439 at pH 7.4 by HPLC. The settings on record: pig, isolated protein.
Series [17] in a line: Prodrug activation assessed as enzyme-mediated compound dephosphorylation in presence of calf intestine mucosa alkaline phosphatase P79390 at pH 7.4 by HPLC. Conditions: cattle, isolated protein.
Series [18] is described as follows: Prodrug activation assessed as enzyme-mediated compound dephosphorylation in presence of wheat germ acid phosphatase Sigma P3627 at pH 7.4 by HPLC. The settings on record: isolated protein.
The nature of series [19]: Solubility in water containing 5% DMA at 1.5 mg sonicated for 45 mins followed by centrifugation for 45 mins by UV/Vis spectroscopy. The class given is physicochemical. The settings on record: 0.75 h.
The nature of series [20]: Prodrug activation assessed as enzyme-mediated compound dephosphorylation in presence of human placenta alkaline phosphatase from P3895 at pH 7.4 by HPLC. Conditions: isolated protein.
The nature of series [21]: Prodrug activation assessed as enzyme-mediated compound dephosphorylation in presence of bovine intestinal mucosa alkaline phosphatase P7640 at pH 7.4 by HPLC. The settings on record: cattle, isolated protein.
The test system of series [22] is Ramos. Nature of the series: Antitumor activity against human Ramos cells xenografted in CB17 SCID mouse assessed as reduction in tumor growth rate at 75 ug/kg, iv dosed as qdx5 regime starting 7 days post xenograft. The format is functional, organism-based. The procedure, abridged: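 Female CB 17 SCID mice, five weeks old, were given Ramos cells subcutaneously under the right shoulder (5 × 10⁶ cells/mouse in 0.1 mL serum-free medium). Tumors grew 7 days to about 100 mm³. Mice were randomized, six per group. Dosing was 75 μg/kg (drug basis) qd ×5, given intravenously, with phosphate-buffered saline as vehicle control. Tumors were measured in three dimensions twice weekly, with volume = ½(l×w×h); body weight was also taken twice weekly.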
A general note: Xenograft models place foreign cells or tissue in a host animal.

Series [23] can be described thus: Prodrug activation assessed as enzyme-mediated compound dephosphorylation in presence of canine intestine alkaline phosphatase P8639 at pH 7.4 by HPLC. The settings on record: dog, isolated protein.
Series [24] can be described thus: Solubility in water containing 5% DMSO at 1.5 mg sonicated for 45 mins followed by centrifugation for 45 mins by UV/Vis spectroscopy. The class given is physicochemical. Conditions: 0.75 h.
A short description of series [25]: Prodrug activation assessed as enzyme-mediated compound dephosphorylation in presence of calf intestine alkaline phosphatase P7923 at pH 7.4 by HPLC. Conditions: cattle, isolated protein.
Series [26] can be described thus: Solubility in water containing 5% acetone at 1.5 mg sonicated for 45 mins followed by centrifugation for 45 mins by UV/Vis spectroscopy. The class given is physicochemical. Conditions: 0.75 h.
A short description of series [27]: Prodrug activation assessed as enzyme-mediated compound dephosphorylation in presence of rabbit intestine alkaline phosphatase P2256 at pH 7.4 by HPLC. The settings on record: isolated protein.
A short description of series [28]: Prodrug activation assessed as enzyme-mediated compound dephosphorylation in presence of bovine semen prostatic acid phosphatase P3147 at pH 7.4 by HPLC. Conditions: cattle, isolated protein.
The nature of series [29]: Solubility in water containing 5% DMF at 1.5 mg sonicated for 45 mins followed by centrifugation for 45 mins by UV/Vis spectroscopy. The format is physicochemical. The settings on record: 0.75 h.
Series [30] in a line: Stability of the compound in 5 % DMA assessed as cyclopropyl ring formation incubated for 1 yr at room temperature at pH 7 by HPLC analysis. The format is physicochemical. The settings on record: buffer, pH 7, 8766 h. The procedure, abridged: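 Phosphate prodrug is stored for one year at room temperature in phosphate buffer containing 5% DMA at pH ~7. Conversion to the ring-closed cyclopropyl form is monitored by HPLC.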

Series [31] can be described thus: Prodrug activation assessed as enzyme-mediated compound dephosphorylation in presence of porcine intestine mucosa alkaline phosphatase P4002 at pH 7.4 by HPLC. Conditions: pig, isolated protein.
Series [32] is described as follows: Solubility in water containing 5% THF at 1.5 mg sonicated for 45 mins followed by centrifugation for 45 mins by UV/Vis spectroscopy. The class given is physicochemical. Conditions: 0.75 h.
The nature of series [33]: Prodrug activation assessed as enzyme-mediated compound dephosphorylation in presence of bovine alkaline phosphatase P8361 at pH 7.4 by HPLC. Conditions: cattle, isolated protein.
Series [34] is described as follows: Solubility in water containing 5% dioxane at 1.5 mg sonicated for 45 mins followed by centrifugation for 45 mins by UV/Vis spectroscopy. The format is physicochemical. The settings on record: 0.75 h.
The nature of series [35]: Prodrug activation assessed as enzyme-mediated compound dephosphorylation in presence of bovine liver alkaline phosphatase P7034 at pH 7.4 by HPLC. Conditions: cattle, isolated protein.

Activity calls are given as the source filed them. No cut-off for these calls is given here.

This is an account of results in ChEMBL document CHEMBL2157989, “Synthesis and biological evaluation of antibody conjugates of phosphate prodrugs of cytotoxic DNA alkylators for the targeted treatment of cancer” (J Med Chem, 2012).

As a reminder, the IC50 is the concentration that inhibits the measured activity by half. For the compound `CC(=O)SCCC(=O)Nc1ccc2[nH]c(C(=O)Nc3ccc4[nH]c(C(=O)N5C[C@@H](CCl)c6c5cc(O)c5ccccc65)cc4c3)cc2c1`, the solubility entry is recorded as “soluble” in series [1]; “soluble” in [2]; “Insoluble” in series [3]; “Insoluble” in series [4]; “Insoluble” in series [5]; “soluble” in series [7]. Further, the solubility entry in series [8], in [10], in series [11], in series [12] and in series [13] was “Insoluble” each time. For the same compound, the IC50 with HL-60 amounted to 0.045 nM; in the series on Ramos [6], 0.047 nM; in series [9] it was 0.02 nM.

Turning to `O=C(Nc1ccc2[nH]c(C(=O)N3C[C@@H](CCl)c4c3cc(O)c3ccccc43)cc2c1)c1cc2cc([N+](=O)[O-])ccc2[nH]1`, the results for the IC50 (in the series on HL-60; in series [9]) were 0.007 nM and 0.005 nM, respectively.

For `Nc1ccc2[nH]c(C(=O)Nc3ccc4[nH]c(C(=O)N5C[C@@H](CCl)c6c5cc(O)c5ccccc65)cc4c3)cc2c1`, the IC50 is 0.03 nM in the series on HL-60 and 0.005 nM in series [9].

Turning to `CSSCCC(=O)Nc1ccc2[nH]c(C(=O)Nc3ccc4[nH]c(C(=O)N5C[C@H]6CC67C5=CC(=O)c5ccccc57)cc4c3)cc2c1` (stereo partly specified), the IC50 with HL-60 was 0.012 nM; in the series on Ramos [6] it was 0.015 nM; in series [9], 0.012 nM.

With `O=C(CCSSc1ccccn1)Nc1ccc2[nH]c(C(=O)Nc3ccc4[nH]c(C(=O)N5C[C@@H](CCl)c6c5cc(O)c5ccccc65)cc4c3)cc2c1`, the solubility result is “soluble” in [1]; “soluble” in series [2]; “Insoluble” in series [3]; “Insoluble” in [4]; “Insoluble” in series [5]; “soluble” in [7]. Further, the solubility result in series [8], in [10], in series [11], in series [12] and in series [13] was “Insoluble” in each case. Also, the IC50 with HL-60 came out at 0.05 nM; in the series on Ramos [6] it was 0.05 nM; in series [9], 0.09 nM.

In the case of `CC(C)(S)CCC(=O)Nc1ccc2[nH]c(C(=O)Nc3ccc4[nH]c(C(=O)N5C[C@@H](CCl)c6c5cc(OP(=O)(O)O)c5ccccc65)cc4c3)cc2c1`, the Drug metabolism result in series [14], in series [15], in [16], in series [17], in series [18] and in series [20] was “Active” each time. The Drug metabolism entry in series [21], in series [23], in [25], in [27], in series [28] and in [31] was “Active” throughout. For the same compound, the Drug metabolism result in series [33] and in series [35] was “Active” throughout. Besides, the solubility result in series [1] is listed as “soluble”; in [19], “soluble”; in [2] it was “soluble”; in series [3], “Insoluble”; in series [4] it was “Insoluble”; in series [5] it was “Insoluble”. Moreover, the solubility result was “soluble” in [24]; “soluble” in series [7]; “Insoluble” in series [8]; “soluble” in series [26]; “soluble” in [29]; “Insoluble” in series [10]. The solubility result is listed as “Insoluble” in series [11]; “Insoluble” in series [12]; “soluble” in [32]; “soluble” in series [34]; “Insoluble” in series [13]. The outcome in the series with Ramos [22] was inactive. The Drug degradation in series [30] was determined as 3%.

In the case of `O=C(CCS)Nc1ccc2[nH]c(C(=O)Nc3ccc4[nH]c(C(=O)N5C[C@@H](CCl)c6c5cc(OP(=O)(O)O)c5ccccc65)cc4c3)cc2c1`, the Drug metabolism result in series [14], in series [15], in series [16], in [17], in series [18] and in series [20] was “Active” throughout. In addition, the Drug metabolism result in series [21], in series [23], in [25], in series [27], in series [28] and in series [31] was “Active” each time. Moreover, the Drug metabolism entry in [33] and in series [35] was “Active” in each case. In addition, the solubility entry in series [1] is recorded as “soluble”; in series [19] it was “soluble”; in [2], “soluble”; in [3], “Insoluble”; in [4] it was “Insoluble”; in [5], “Insoluble”. The solubility entry is “soluble” in series [24]; “soluble” in series [7]; “Insoluble” in series [8]; “soluble” in series [26]; “soluble” in series [29]; “Insoluble” in series [10]. For the same compound, the solubility result in series [11] is reported as “Insoluble”; in series [12], “Insoluble”; in series [32], “soluble”; in series [34], “soluble”; in series [13], “Insoluble”. Further, the outcome with Ramos [22] was inactive. The Drug degradation in series [30] came to 3%.
